RBBP9 inh: human RBBP9 inhibitors, primary screen, biochemical, fluorescence polarization, FP-Rh probe, HTS | recombinant RBBP9 | inhibition, % at 7.94 µM | Serine hydrolase RBBP9 (Homo sapiens), O75884 | 220,000 tested, 0.2% active;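 active = inhibition above the campaign mean of all tested compounds plus 3 SD, cut at about 14% in these data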;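 note: plate controls were DMSO wells with RBBP9 for no effect and wells lacking RBBP9 protein for full effect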
Target sequence (O75884 whole entry, looked up): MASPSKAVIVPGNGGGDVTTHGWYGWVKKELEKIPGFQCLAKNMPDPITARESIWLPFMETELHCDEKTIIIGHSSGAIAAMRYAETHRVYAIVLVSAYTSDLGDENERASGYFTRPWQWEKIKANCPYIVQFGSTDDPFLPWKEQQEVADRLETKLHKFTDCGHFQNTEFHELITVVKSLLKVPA
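System: RBBP9 protein / Buffer or medium: Tris/NaCl buffer pH 8.0 with 0.1% Pluronic / Probe or stimulus: Serine-hydrolase probe FP-Rh, 375 nM pre-mixing / Dosing: 7.94 µM single dose, 0.794% DMSO / Times: enzyme-compound preincubation 30 min, then probe labeling 45 min, 25 °C / Technique: fluorescence polarization (mP), excitation 525 nm, emission 598 nm / Replication: singlicate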
PAFAH1B2 FP inh: PAFAH1B2 enzyme inhibitors, primary screen, biochemical, fluorescence polarization, human; Platelet-activating factor acetylhydrolase IB subunit alpha2 (Homo sapiens), P68402; recombinant PAFAH1B2, FP-rhodamine activity probe; inhibition, % at 3.39 µM; 340,000 tested, 1.2% active;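 active = inhibition above the mean of all tested compounds plus 3 SD, cut at about 24% in these data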;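 note: 0% = enzyme with DMSO and 100% = wells lacking PAFAH1B2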
PAFAH2 inh: PAFAH2 enzyme inhibitors, primary screen, biochemical, fluorescence polarization, human. Platelet-activating factor acetylhydrolase 2, cytoplasmic (Homo sapiens), Q99487. inhibition, % at 3.39 µM. recombinant PAFAH2, FP-rhodamine activity probe. 340,000 tested, 0.99% active;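 active = inhibition above the mean over all tested compounds plus 3 SD, cut at about 30% in these data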;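 note: inhibitors block probe labeling of enzyme so polarization drops; 0% = enzyme with DMSO and 100% = wells lacking PAFAH2 protein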
PAFAH1B3 FP inh: PAFAH1B3 enzyme inhibitors, primary screen, biochemical, fluorescence polarization, human; Platelet-activating factor acetylhydrolase IB subunit alpha1 (Homo sapiens), Q15102; recombinant PAFAH1B3, FP-rhodamine probe; inhibition, % at 3.39 µM; 340,000 tested, 0.28% active; AID 492972, 2010;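 active = inhibition above the screen-wide average of all tested compounds plus 3 SD, cut at about 25% in these data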;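 note: 0% = enzyme with DMSO only and 100% = wells lacking PAFAH1B3 protein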
Target sequence (Q15102 whole entry, looked up): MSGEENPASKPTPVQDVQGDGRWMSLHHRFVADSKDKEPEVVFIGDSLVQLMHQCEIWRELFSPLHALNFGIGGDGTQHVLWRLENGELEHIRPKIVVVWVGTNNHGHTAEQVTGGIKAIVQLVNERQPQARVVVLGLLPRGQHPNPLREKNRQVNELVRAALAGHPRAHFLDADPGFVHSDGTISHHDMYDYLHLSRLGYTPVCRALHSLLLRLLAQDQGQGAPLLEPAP
pPAFAH FP inh: pPAFAH enzyme inhibitors, primary screen, biochemical, fluorescence polarization, human. recombinant pPAFAH, FP-rhodamine probe fluorescence polarization. inhibition, % at 3.39 µM. 330,000 tested, 1.5% active;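 active = inhibition above the mean inhibition across the screen plus 3 SD, cut at about 25% in these data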;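 note: inhibitors block binding of the rhodamine activity-based probe so polarization drops; 0% = enzyme with DMSO and 100% = wells lacking pPAFAH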
Active calls of the source: *; · = no result given. Most compounds without a hit are left out; they make up all but 2.7% or so of the library.

SMILES	RBBP9 inh	PAFAH1B2 FP inh	PAFAH2 inh	PAFAH1B3 FP inh	pPAFAH FP inh
COc1cccc(-c2noc(CCC(=O)NCC3CCCO3)n2)c1 (stereo unspecified)	-8.2	-1.4	-0.1	9.8	3.4
CCCCNc1c(-c2ccc(OC)c(SC3CCCCC3)c2)nc2cnccn12	·	8.3	-2.9	7.3	33.0*
COc1cccc(/C=N/NC(=O)c2cc3c(OC)ccc(OC)c3[nH]2)c1O	·	28.8*	-5.6	39.5*	23.7
CC1=CC(=O)C=C(C)C1=NOC(=O)/C=C\c1ccccc1	-2.9	0.2	-6.6	2.2	5.0
CSCCC(NC(=O)c1ccccc1Cl)C(=O)N(C)CC(=O)Nc1ccc(N2CCOCC2)cc1 (stereo unspecified)	·	5.0	3.8	1.7	28.6*
CCc1noc(C)c1C(=O)N1CCCC(N2CCN(c3cccc(Cl)c3)CC2)C1 (stereo unspecified)	·	5.4	-0.6	6.8	6.1
NC(=S)n1[nH]c(-c2ccc([N+](=O)[O-])cc2)c(N=Nc2cccc([N+](=O)[O-])c2)c1=O	-4.8	26.6*	38.6*	19.3	·
CCCc1cc(=O)n2nc(N3CCC(C(=O)Nc4cccc(C(C)=O)c4)CC3)sc2n1	·	-3.1	3.4	1.9	-2.3
O=[N+]([O-])c1cc2no[n+]([O-])c2cc1N1CCCCC1	·	70.2*	74.0*	86.3*	·
Cc1ccc([C@H]2C(C(=O)O)=CC[C@@H](c3cccs3)N2S(=O)(=O)c2ccc(C)cc2)cc1	·	27.0*	7.0	0.3	-0.2
Cc1ccc(S(=O)(=O)N2CCOC2CNC(=O)C(=O)NCc2ccc(Cl)cc2)cc1 (stereo unspecified)	·	29.2*	-5.9	-2.8	9.7
Cc1ccccc1NS(=O)(=O)c1ccc(OCC(=O)NCc2cccnc2)cc1	-2.6	7.1	-0.6	5.4	33.5*
CCCCCC(=O)Nc1cc(S(=O)(=O)N2CCCCC2)ccc1N1CCCCC1	·	1.8	0.3	3.6	·
O=C(Nc1c2c(nn1-c1ccc(F)cc1)CS(=O)C2)c1ccc(Br)o1 (stereo unspecified)	·	-4.4	-5.8	10.3	-4.6
Cc1ccc(-c2nnc(SCC(=O)NC3CCCC3)n2N)cc1	·	4.8	-5.4	13.2	-1.5
CCOC(=O)C(NC(=O)Nc1ccc(O)cc1)(c1ccccc1)C(F)(F)F (stereo unspecified)	3.9	10.3	7.3	0.7	12.9
COc1cc(C(=O)c2ccccc2)c([N+](=O)[O-])cc1OC	-4.4	·	·	·	4.9
Cc1c(OCC(=O)N[C@@H](CSCc2ccccc2)C(=O)O)ccc2c3c(c(=O)oc12)CCC3	·	24.4*	13.1	1.7	·
O=C(N[C@@H](Cc1ccc(Br)cc1)C(=O)O)OCC1c2ccccc2-c2ccccc21	·	70.2*	6.2	-2.1	13.7
COc1ccc(NC(=O)C(Cc2ccccc2)n2cccc2)cc1OC (stereo unspecified)	5.8	-0.3	-5.1	3.1	0.8
COc1ccc(C(=O)OCCN2CCCCC2)cc1	-6.0	6.0	1.2	6.7	1.5
COc1cc(C(=O)OCC(=O)Nc2cc(-c3cc(C)c(C)cc3C)nn2-c2ccccc2)cc(OC)c1OC	-0.7	-2.5	5.8	2.0	4.0
CN1CCC(=O)N(CCSc2ccc(Br)cc2)CC1	·	25.8*	11.7	11.3	7.6
O=C1C2C3C=CC(CO)(O3)C2C(=O)N1c1ccccc1-c1ccccc1 (stereo unspecified)	33.2*	4.3	0.1	2.3	0.3
CC1Cc2nc(SCC(=O)Nc3ccc4c(c3)OCO4)n(-c3ccc(F)cc3)c(=O)c2S1 (stereo unspecified)	·	4.5	11.1	4.6	-1.2
SMILES	RBBP9 inh	PAFAH1B2 FP inh	PAFAH2 inh	PAFAH1B3 FP inh	pPAFAH FP inh
CCOC(=O)c1c(NC(=O)CN2CCN(C(=O)c3ccco3)CC2)sc2c1CCCC2	-2.0	6.6	5.7	-7.7	33.6*
CC(C)(C)c1ccc(C(=O)NCCC(=O)Nc2ccc3c(c2)OCCO3)cc1	·	9.7	-1.5	-0.3	·
C[C@H](CO)N1C[C@H](C)[C@H](CN(C)CC2CCCCC2)Oc2ccc(NS(=O)(=O)c3ccc(F)cc3)cc2CC1=O	·	3.5	4.8	10.8	29.9*
COCCn1c(C)c(C)c(S(=O)(=O)c2ccccc2)c1N	·	41.5*	59.2*	41.4*	12.8
Cc1cc(C)c(S(=O)(=O)NC2CC3CCC2C3)c(C)c1 (stereo unspecified)	·	8.7	8.1	-0.7	1.1
CCn1c(CSc2ncn[nH]2)nc2cc(C(=O)O)ccc21	4.8	5.4	12.0	-0.9	7.7
Cc1ccccc1OCCn1c(S(=O)(=O)O)nc2c(N)ncnc21	·	28.1*	45.9*	44.7*	3.5
